The results in this text go back to ChEMBL document CHEMBL4825662 (J Med Chem, 2021).

One series has as its system Salmonella typhimurium. Put plainly: Genotoxicity in Salmonella typhimurium by Ames test. In kind it is functional, organism-based. Conditions: Salmonella enterica subsp. enterica serovar Typhimurium.
Series [1] can be described thus: Protein binding in human plasma assessed as unbound fraction at 5 uM by LC-MS/MS analysis based equilibrium dialysis method. In kind it is ADME, cell-free.
In the next series the test system is Human orthopneumovirus. Put plainly: Antiviral activity against Respiratory syncytial virus A Memphis 37b infected in human assessed as reduction in mean AUC of viral load at 200 mg administered twice daily administered for 5 days by RT-qPCR analysis. In kind it is functional. Further details: scale not given: the % may be the effect or the level left. Conditions: time 5 day. The gist of the method:
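Healthy adult volunteers aged 18–45 with low serum pre-existing RSV-specific antibodies were challenged on day zero with about 4 log10 PFU of RSV-A Memphis 37b. Subjects were randomized into 3 equal groups: 200 mg, 350 mg or placebo twice daily for 5 days, begun after infection was confirmed. Viral load in nasal wash was measured by RT-qPCR or by cell-based infectivity assay, and AUC was compared with placebo.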
On the technique in general: In qPCR the cycle at which signal appears reflects the starting amount.

The nature of series [2]: Oral bioavailability in Sprague-Dawley rat at 10 mg/kg administered via gavage measured after 0.02 to 24 hrs by tandem liquid chromatography/mass spectrometry. Conditions: in vivo, time 0.02-24 hrs. In kind it is ADME, organism-based. In a few lines:
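Male Sprague–Dawley rats (200–250 g), 3 per route. IV bolus at 1 mg/kg, 1 mg/mL in 40:60 dimethylacetamide/saline; oral gavage at 5 or 10 mg/kg, 5 mg/mL in 1% methyl cellulose, 0.1% Tween 80 in water. Serial blood at 0.02–24 h (ten points) into heparin, spun at 4 °C, plasma frozen; acetonitrile protein precipitation, ESI LC-MS/MS with matrix curve and internal standards.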

A short description of series [3]: Intrinsic clearance in human hepatocytes at 3 uM assessed per million cells measured up to 60 mins by LC-MS/MS analysis. Conditions: read-out: CLH. In kind it is ADME, cell-based, Hepatocyte.
Series [4] in a line: Cmax in Beagle dog at 3 mg/kg, po measured after 0.03 to 24 hrs by UHPLC-TOF method. The class given is ADME, organism-based, Canis lupus familiaris. More on the design: route oral, dose 3 mg/kg, time 0.03-24 hrs. Conditions: in vivo.
The nature of series [5]: Induction of adverse effect in human infected with Respiratory syncytial virus A Memphis 37b assessed as nausea at 200 to 350 mg administered twice daily administered for 5 days. Conditions: in vivo, 120 h, dose 200-350 mg, time 5 day. In a few lines:
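Challenge study in healthy adults aged 18–45 inoculated with about 4 log10 PFU of RSV-A Memphis 37b. Dosing was 200 or 350 mg twice daily for 5 days after infection was confirmed. Adverse events were monitored daily. ECG, physical examination and urinalysis were done at prespecified time points.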

Series [6] relates to Respiratory syncytial virus. Put plainly: Antiviral activity against Respiratory syncytial virus Memphis 37b infected in human HEp2 cells by plaque assay. The class given is functional, organism-based. To be noted: HEp-2.
The nature of series [7]: Volume of distribution at steady state in Beagle dog at 0.3 mg/kg, iv measured after 0.03 to 24 hrs by UHPLC-TOF method. The class given is ADME, organism-based, Canis lupus familiaris. To be noted: in vivo, time 0.03-24 hrs, read-out: Vdss. In a few lines: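 Dogs examined by a veterinary surgeon before each session, fed 2 h post-dose, water ad libitum, dosed as amorphous-solid suspension. Serial blood into heparinized tubes, centrifuged at 4 °C for 10 min at 3000g; plasma snap-frozen at −20 °C. IV sampling 2 min–24 h, oral 15 min–24 h. Plasma analysed by UHPLC-quadrupole-TOF MS.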

Series [8] deals with Respiratory syncytial virus. The series can be described thus: Antiviral activity against Respiratory syncytial virus infected in human airway epithelial cells assessed as reduction in RSV titer at 10 nM preincubated for 2 hrs followed by viral infection and measured after 7 day post infection by luminescence assay relative to control. The class given is functional, HAE. The gist of the method: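 Primary HAE cells were differentiated for 61 days on type IV collagen-coated trans-well inserts (n = 3 cultures). Compound at 10 nM was given basolaterally for 2 h before apical inoculation with 4 × 10⁵ pfu of luciferase-expressing recombinant RSV. Apical virus titer was read by luminescence on days 7 and 8 post-infection and compared with untreated controls. Data are mean SD.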

Regarding `NCc1ccc2c(c1)nc(CN1C(=O)C3(CC3)c3ccc(F)cc31)n2CCCC(F)(F)F` [SISUNATOVIR], the Activity result in the series on Salmonella typhimurium was “Not toxic”; with Human orthopneumovirus, 55.25%; in series [5], “Toxic”. The fraction unbound (commonly the share of the substance not bound to proteins or other matrix) at 5 µM in series [1] worked out at 0.67. Besides, in series [2], the bioavailability is 102%. In series [3], the hepatocyte CLint at 3 µM was 6.58 µL/min/1e6 cells. Moreover, in [4], the Cmax (in general, the highest concentration seen after dosing) worked out at 82.4 ng/mL. In addition, the EC50 (in general, the concentration needed to bring the measured effect to its halfway point) in series [6] stood at 1.18 nM. Further, in [7], the Vd was 17.6 L/kg. Further, the “log(activity)” value in series [8] was determined as 2.3.
